The source made the active and inactive calls.
Key:
[1] = tested on: DRG neuron; test: Increase in Ca2+ uptake in mouse DRG neurons at 20 ug/ml by Fura-2 dye-based fluorescence microscopy; type: functional
Outline: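 Mouse DRG cells plated in medium with additives and loaded with the Ca2+ dye Fura-2 AM. Compound applied directly at 20 μg/mL. Read-out is the fraction of cells showing a rise in Ca2+ concentration.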

[2] = target: Muscarinic acetylcholine receptor M1 (Homo sapiens) (UniProt P11229); test: Binding affinity to human M1 receptor expressed in CHO cells at 10 uM after 90 mins by microbeta counting analysis; type: cell-based
Outline: (§1)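 Primary radioligand displacement screen, run by PDSP/NIMH. Receptor panel includes muscarinic M1–M5. Activity threshold 10 μM. Targets with significant binding went on to secondary Ki assays.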

[3] = target: Muscarinic acetylcholine receptor M2 (Homo sapiens) (UniProt P08172); test: Binding affinity to human M2 receptor expressed in CHO cells at 10 uM after 90 mins by microbeta counting analysis; type: cell-based; outline: as §1
[4] = target: Muscarinic acetylcholine receptor M3 (Homo sapiens) (UniProt P20309); test: Binding affinity to human M3 receptor expressed in CHO Flp-In cells at 10 uM after 90 mins by microbeta counting analysis; type: cell-based; outline: as §1
[5] = target: Muscarinic acetylcholine receptor M4 (Homo sapiens) (UniProt P08173); test: Binding affinity to human M4 receptor expressed in CHO cells at 10 uM after 90 mins by microbeta counting analysis; type: cell-based; outline: as §1
[6] = target: Muscarinic acetylcholine receptor M5 (Homo sapiens) (UniProt P08912); test: Binding affinity to human M5 receptor expressed in CHO cells at 10 uM after 90 mins by microbeta counting analysis; type: cell-based; outline: as §1
[7] = target: 5-hydroxytryptamine receptor 1A (Homo sapiens) (UniProt P08908); test: Displacement of [3H]Way100635 from human serotonin 5-HT1A receptor expressed in CHO cells at 10 uM after 90 mins by microbeta counting analysis; type: cell-based; outline: as §1
[8] = target: 5-hydroxytryptamine receptor 1B (Homo sapiens) (UniProt P28222); test: Displacement of [3H]5-CT from human serotonin 5-HT1B receptor expressed in HEK cells at 10 uM after 90 mins by microbeta counting analysis; type: cell-based; conditions: HEK293; outline: as §1
[9] = target: 5-hydroxytryptamine receptor 1D (Homo sapiens) (UniProt P28221); test: Displacement of [3H]5-CT from human serotonin 5-HT1D receptor expressed in HEKT cells at 10 uM after 90 mins by microbeta counting analysis; type: cell-based; outline: as §1
[10] = target: 5-hydroxytryptamine receptor 1E (Homo sapiens) (UniProt P28566); test: Displacement of [3H]5-HT from human serotonin 5-HT1E receptor expressed in HEK cells at 10 uM after 90 mins by microbeta counting analysis; type: cell-based; conditions: HEK293; outline: as §1
[11] = target: 5-hydroxytryptamine receptor 2A (Homo sapiens) (UniProt P28223); test: Displacement of [3H]ketanserin from human serotonin 5-HT2A receptor expressed in HEKT cells at 10 uM after 90 mins by microbeta counting analysis; type: cell-based; outline: as §1
[12] = target: 5-hydroxytryptamine receptor 2B (Homo sapiens) (UniProt P41595); test: Displacement of [3H]LSD from human serotonin 5-HT2B receptor expressed in HEK cells at 10 uM after 90 mins by microbeta counting analysis; type: cell-based; conditions: HEK293; outline: as §1
[13] = target: 5-hydroxytryptamine receptor 2C (Homo sapiens) (UniProt P28335); test: Displacement of [3H]Mesulergine from human serotonin 5-HT2C receptor expressed in Flp-IN HEK cells at 10 uM after 90 mins by microbeta counting analysis; type: cell-based; conditions: HEK293; outline: as §1
[14] = target: 5-hydroxytryptamine receptor 3A (Homo sapiens) (UniProt P46098); test: Displacement of [3H]GR65630 from human serotonin 5-HT3 receptor expressed in HEKT cells at 10 uM after 90 mins by microbeta counting analysis; type: cell-based; outline: as §1
[15] = target: 5-hydroxytryptamine receptor 4 (Homo sapiens) (UniProt Q13639); test: Displacement of [3H]GR113808 from human serotonin 5-HT4 receptor at 10 uM after 90 mins by microbeta counting analysis; outline: as §1
[16] = target: 5-hydroxytryptamine receptor 5A (Homo sapiens) (UniProt P47898); test: Displacement of [3H]LSD from human serotonin 5-HT5A receptor expressed in Flp-In CHO cells at 10 uM after 90 mins by microbeta counting analysis; type: cell-based; outline: as §1
[17] = target: 5-hydroxytryptamine receptor 6 (Homo sapiens) (UniProt P50406); test: Displacement of [3H]LSD from human serotonin 5-HT6 receptor expressed in HEK cells at 10 uM after 90 mins by microbeta counting analysis; type: cell-based; conditions: HEK293; outline: as §1
[18] = target: 5-hydroxytryptamine receptor 7 (Homo sapiens) (UniProt P34969); test: Displacement of [3H]LSD from human serotonin 5-HT7 receptor expressed in HEK cells at 10 uM after 90 mins by microbeta counting analysis; type: cell-based; conditions: HEK293; outline: as §1
[19] = target: GABA-A receptor; anion channel (Homo sapiens) (UniProt P14867+P47870+P18507+P28472+P48169+Q99928+Q9UN88+P34903+O00591+O14764+Q8N1C3+P18505+P78334+P47869+P31644+Q16445); test: Displacement of [3H]Muscimol from rat GABAA receptor at 10 uM after 90 mins by microbeta counting analysis; type: protein-complex assay; conditions: target entry is the homologue from another species; outline: as §1
[20] = organism: Rattus norvegicus; test: Binding affinity to rat GABAB receptor at 10 uM after 90 mins by microbeta counting analysis; outline: as §1
[21] = target: Histamine H1 receptor (Homo sapiens) (UniProt P35367); test: Displacement of [3H]pyrilamine from human H1 histamine receptor expressed in HEK cells at 10 uM after 90 mins by microbeta counting analysis; type: cell-based; conditions: HEK293; outline: as §1
[22] = target: Histamine H2 receptor (Homo sapiens) (UniProt P25021); test: Binding affinity to human H2 histamine receptor expressed in HEK cells at 10 uM after 90 mins by microbeta counting analysis; type: cell-based; conditions: HEK293; outline: as §1
[23] = target: Histamine H3 receptor (Homo sapiens) (UniProt Q9Y5N1); test: Displacement of [3H]alpha-methylhistamine from human H3 histamine receptor expressed in HEK cells at 10 uM after 90 mins by microbeta counting analysis; type: cell-based; conditions: HEK293; outline: as §1
[24] = target: Histamine H4 receptor (Homo sapiens) (UniProt Q9H3N8); test: Displacement of [3H]histamine from human H4 histamine receptor expressed in HEK cells at 10 uM after 90 mins by microbeta counting analysis; type: cell-based; conditions: HEK293; outline: as §1
[25] = target: D(1A) dopamine receptor (Homo sapiens) (UniProt P21728); test: Displacement of [3H]SCH23390 from human dopamine D1 receptor expressed in HEKT cells at 10 uM after 90 mins by microbeta counting analysis; type: cell-based; outline: as §1
[26] = target: D(2) dopamine receptor (Homo sapiens) (UniProt P14416); test: Displacement of [3H]N-methylspiperone from human dopamine D2 receptor at 10 uM after 90 mins by microbeta counting analysis; outline: as §1
[27] = target: D(3) dopamine receptor (Rattus norvegicus) (UniProt P19020); test: Displacement of [3H]N-methylspiperone from rat dopamine D3 receptor expressed in HEKT cells at 10 uM after 90 mins by microbeta counting analysis; type: cell-based; outline: as §1
[28] = target: D(4) dopamine receptor (Homo sapiens) (UniProt P21917); test: Displacement of [3H]N-methylspiperone from human dopamine D4 receptor at 10 uM after 90 mins by microbeta counting analysis; outline: as §1
[29] = target: D(1B) dopamine receptor (Homo sapiens) (UniProt P21918); test: Displacement of [3H]SCH23390 from human dopamine D5 receptor expressed in HEKT cells at 10 uM after 90 mins by microbeta counting analysis; type: cell-based; outline: as §1
[30] = target: Sodium-dependent noradrenaline transporter (Homo sapiens) (UniProt P23975); test: Displacement of [3H]nisoxetine from NET (unknown origin) expressed in HEK cells at 10 uM after 90 mins by microbeta counting analysis; type: cell-based; conditions: HEK293; outline: as §1
[31] = target: Sodium-dependent serotonin transporter (Homo sapiens) (UniProt P31645); test: Displacement of [3H]citalopram from SERT (unknown origin) expressed in HEK cells at 10 uM after 90 mins by microbeta counting analysis; type: cell-based; conditions: HEK293; outline: as §1
[32] = target: Sodium-dependent dopamine transporter (Homo sapiens) (UniProt Q01959); test: Displacement of [3H]WIN35428 from human DAT expressed in HEK cells at 10 uM after 90 mins by microbeta counting analysis; type: cell-based; conditions: HEK293
[33] = target: Delta-type opioid receptor (Homo sapiens) (UniProt P41143); test: Displacement of [3H]DADLE from delta opioid receptor (unknown origin) expressed in HEK cells at 10 uM after 90 mins by microbeta counting analysis; type: cell-based; conditions: HEK293; outline: as §1
[34] = target: Kappa-type opioid receptor (Homo sapiens) (UniProt P41145); test: Displacement of [3H]U69593 from kappa opioid receptor (unknown origin) expressed in HEK cells at 10 uM after 90 mins by microbeta counting analysis; type: cell-based; conditions: HEK293; outline: as §1
[35] = target: Mu-type opioid receptor (Homo sapiens) (UniProt P35372); test: Displacement of [3H]DAMGO from mu opioid receptor (unknown origin) expressed in HEK cells at 10 uM after 90 mins by microbeta counting analysis; type: cell-based; conditions: HEK293; outline: as §1
[36] = target: Alpha-1A adrenergic receptor (Homo sapiens) (UniProt P35348); test: Displacement of [3H]prazosin from adrenergic alpha1A receptor (unknown origin) at 10 uM after 90 mins by microbeta counting analysis; outline: as §1
[37] = target: Alpha-1B adrenergic receptor (Homo sapiens) (UniProt P35368); test: Displacement of [3H]prazosin from adrenergic alpha1B receptor (unknown origin) expressed in HEKT cells at 10 uM after 90 mins by microbeta counting analysis; type: cell-based; outline: as §1
[38] = target: Alpha-1D adrenergic receptor (Homo sapiens) (UniProt P25100); test: Displacement of [3H]prazosin from adrenergic alpha1D receptor (unknown origin) at 10 uM after 90 mins by microbeta counting analysis; outline: as §1
[39] = target: Alpha-2A adrenergic receptor (Homo sapiens) (UniProt P08913); test: Displacement of [3H]rauwolscine from adrenergic alpha2A receptor (unknown origin) expressed in MDCK cells at 10 uM after 90 mins by microbeta counting analysis; type: cell-based; outline: as §1
[40] = target: Alpha-2B adrenergic receptor (Homo sapiens) (UniProt P18089); test: Displacement of [3H]rauwolscine from adrenergic alpha2B receptor (unknown origin) expressed in HEKT cells at 10 uM after 90 mins by microbeta counting analysis; type: cell-based; outline: as §1
[41] = target: Alpha-2C adrenergic receptor (Homo sapiens) (UniProt P18825); test: Displacement of [3H]rauwolscine from adrenergic alpha2C receptor (unknown origin) expressed in MDCK cells at 10 uM after 90 mins by microbeta counting analysis; type: cell-based; outline: as §1
[42] = target: Beta-1 adrenergic receptor (Homo sapiens) (UniProt P08588); test: Binding affinity to human adrenergic beta1 receptor expressed in CHO Flp-In cells at 10 uM after 90 mins by microbeta counting analysis; type: cell-based; outline: as §1
[43] = target: Beta-2 adrenergic receptor (Homo sapiens) (UniProt P07550); test: Displacement of [3H]CGP12177 from human adrenergic beta2 receptor expressed in HEK Flp-In cells at 10 uM after 90 mins by microbeta counting analysis; type: cell-based; conditions: HEK293; outline: as §1
[44] = target: Beta-3 adrenergic receptor (Homo sapiens) (UniProt P13945); test: Binding affinity to human adrenergic beta3 receptor expressed in HEK Flp-In cells at 10 uM after 90 mins by microbeta counting analysis; type: cell-based; conditions: HEK293; outline: as §1
[45] = target: Sigma non-opioid intracellular receptor 1 (Rattus norvegicus) (UniProt Q9R0C9); test: Displacement of [3H]pentazocine from rat sigma1 receptor at 10 uM after 90 mins by microbeta counting analysis; outline: as §1
[46] = organism: Rattus norvegicus; test: Displacement of [3H]DTG from rat sigma2 receptor at 10 uM after 90 mins by microbeta counting analysis; outline: as §1
[47] = target: Voltage-gated L-type calcium channel (Rattus norvegicus, UniProt P22002+Q02485+P27732); test: Binding affinity to rat calcium channel at 10 uM after 90 mins by microbeta counting analysis; conditions: 1.5 h; outline: as §1

Chain of Muscarinic acetylcholine receptor M4 (Homo sapiens) (P08173 whole entry): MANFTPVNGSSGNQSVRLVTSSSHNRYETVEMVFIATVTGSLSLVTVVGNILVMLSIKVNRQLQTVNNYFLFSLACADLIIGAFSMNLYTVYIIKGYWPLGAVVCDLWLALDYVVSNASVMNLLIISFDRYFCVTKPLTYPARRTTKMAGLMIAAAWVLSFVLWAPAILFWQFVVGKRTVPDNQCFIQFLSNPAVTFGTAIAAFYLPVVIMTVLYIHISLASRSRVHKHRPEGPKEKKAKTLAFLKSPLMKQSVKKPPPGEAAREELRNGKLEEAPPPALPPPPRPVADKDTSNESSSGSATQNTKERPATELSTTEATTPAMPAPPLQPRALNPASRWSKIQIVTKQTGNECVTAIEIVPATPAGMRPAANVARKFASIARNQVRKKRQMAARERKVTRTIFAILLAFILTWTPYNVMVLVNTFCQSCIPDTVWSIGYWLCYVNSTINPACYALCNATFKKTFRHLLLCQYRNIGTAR
Chain of Histamine H2 receptor (Homo sapiens) (P25021 whole entry): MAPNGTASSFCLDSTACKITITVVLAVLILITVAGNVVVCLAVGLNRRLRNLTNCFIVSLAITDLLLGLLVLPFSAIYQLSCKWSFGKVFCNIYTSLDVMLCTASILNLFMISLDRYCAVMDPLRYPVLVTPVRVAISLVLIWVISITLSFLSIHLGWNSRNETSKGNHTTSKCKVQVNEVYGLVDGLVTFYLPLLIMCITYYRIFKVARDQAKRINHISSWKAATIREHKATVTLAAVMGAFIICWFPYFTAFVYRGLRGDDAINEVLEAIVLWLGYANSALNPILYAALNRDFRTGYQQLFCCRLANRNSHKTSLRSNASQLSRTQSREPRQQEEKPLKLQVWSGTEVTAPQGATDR
Chain of 5-hydroxytryptamine receptor 1B (Homo sapiens) (P28222 whole entry): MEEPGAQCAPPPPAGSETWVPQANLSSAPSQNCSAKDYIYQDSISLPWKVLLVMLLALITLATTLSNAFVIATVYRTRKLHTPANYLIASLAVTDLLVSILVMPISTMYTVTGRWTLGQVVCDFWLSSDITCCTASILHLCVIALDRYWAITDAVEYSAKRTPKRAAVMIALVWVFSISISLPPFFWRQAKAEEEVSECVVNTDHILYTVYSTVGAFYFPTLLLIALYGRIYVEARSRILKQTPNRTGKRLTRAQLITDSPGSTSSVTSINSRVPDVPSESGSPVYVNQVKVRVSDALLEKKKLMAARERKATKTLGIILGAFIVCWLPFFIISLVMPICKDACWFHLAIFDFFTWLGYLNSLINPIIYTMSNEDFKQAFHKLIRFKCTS
Chain of 5-hydroxytryptamine receptor 1D (Homo sapiens) (P28221 whole entry): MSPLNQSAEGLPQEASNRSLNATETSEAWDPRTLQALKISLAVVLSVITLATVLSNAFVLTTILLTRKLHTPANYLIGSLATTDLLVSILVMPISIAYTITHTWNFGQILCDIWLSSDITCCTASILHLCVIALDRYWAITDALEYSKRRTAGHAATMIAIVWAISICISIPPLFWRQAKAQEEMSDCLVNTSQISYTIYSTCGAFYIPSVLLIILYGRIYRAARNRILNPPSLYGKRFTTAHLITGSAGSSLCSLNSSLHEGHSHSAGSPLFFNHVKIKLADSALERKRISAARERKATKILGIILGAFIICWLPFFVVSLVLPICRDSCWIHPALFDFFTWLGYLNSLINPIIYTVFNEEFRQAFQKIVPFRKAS
Chain of 5-hydroxytryptamine receptor 2A (Homo sapiens) (P28223 whole entry): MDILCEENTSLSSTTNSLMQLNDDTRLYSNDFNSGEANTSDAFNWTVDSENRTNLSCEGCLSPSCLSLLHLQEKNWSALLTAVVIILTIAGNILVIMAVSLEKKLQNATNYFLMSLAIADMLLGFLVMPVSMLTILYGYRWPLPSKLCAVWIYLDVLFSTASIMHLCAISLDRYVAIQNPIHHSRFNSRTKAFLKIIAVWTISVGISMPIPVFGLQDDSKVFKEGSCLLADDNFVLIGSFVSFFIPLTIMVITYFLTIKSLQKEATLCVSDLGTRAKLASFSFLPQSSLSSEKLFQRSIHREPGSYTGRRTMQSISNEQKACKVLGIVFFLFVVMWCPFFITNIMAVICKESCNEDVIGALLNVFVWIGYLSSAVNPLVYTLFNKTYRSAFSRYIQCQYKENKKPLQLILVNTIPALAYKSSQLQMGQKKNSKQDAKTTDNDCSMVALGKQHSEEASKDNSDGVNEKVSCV
Chain of Beta-1 adrenergic receptor (Homo sapiens) (P08588 whole entry, looked up): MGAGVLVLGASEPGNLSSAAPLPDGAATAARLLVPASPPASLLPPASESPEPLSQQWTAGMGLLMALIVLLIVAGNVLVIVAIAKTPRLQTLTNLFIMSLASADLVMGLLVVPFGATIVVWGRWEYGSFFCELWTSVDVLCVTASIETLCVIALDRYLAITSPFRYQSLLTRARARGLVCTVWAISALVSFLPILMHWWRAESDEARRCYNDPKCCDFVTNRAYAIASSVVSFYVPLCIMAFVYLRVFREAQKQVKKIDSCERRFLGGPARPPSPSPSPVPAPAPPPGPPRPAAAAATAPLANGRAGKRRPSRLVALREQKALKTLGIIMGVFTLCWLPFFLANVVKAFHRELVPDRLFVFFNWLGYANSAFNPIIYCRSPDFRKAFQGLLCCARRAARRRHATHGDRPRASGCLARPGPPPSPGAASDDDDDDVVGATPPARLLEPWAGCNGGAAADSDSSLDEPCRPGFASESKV
Chain of Sigma non-opioid intracellular receptor 1 (Rattus norvegicus) (Q9R0C9 whole entry): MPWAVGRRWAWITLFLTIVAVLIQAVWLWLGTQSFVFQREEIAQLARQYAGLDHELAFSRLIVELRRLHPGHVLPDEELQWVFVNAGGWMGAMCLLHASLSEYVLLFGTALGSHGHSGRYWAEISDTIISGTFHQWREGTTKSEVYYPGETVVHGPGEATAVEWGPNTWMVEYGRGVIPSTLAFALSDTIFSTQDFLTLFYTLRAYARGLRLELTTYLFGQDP
Chain of 5-hydroxytryptamine receptor 2B (Homo sapiens) (P41595 whole entry): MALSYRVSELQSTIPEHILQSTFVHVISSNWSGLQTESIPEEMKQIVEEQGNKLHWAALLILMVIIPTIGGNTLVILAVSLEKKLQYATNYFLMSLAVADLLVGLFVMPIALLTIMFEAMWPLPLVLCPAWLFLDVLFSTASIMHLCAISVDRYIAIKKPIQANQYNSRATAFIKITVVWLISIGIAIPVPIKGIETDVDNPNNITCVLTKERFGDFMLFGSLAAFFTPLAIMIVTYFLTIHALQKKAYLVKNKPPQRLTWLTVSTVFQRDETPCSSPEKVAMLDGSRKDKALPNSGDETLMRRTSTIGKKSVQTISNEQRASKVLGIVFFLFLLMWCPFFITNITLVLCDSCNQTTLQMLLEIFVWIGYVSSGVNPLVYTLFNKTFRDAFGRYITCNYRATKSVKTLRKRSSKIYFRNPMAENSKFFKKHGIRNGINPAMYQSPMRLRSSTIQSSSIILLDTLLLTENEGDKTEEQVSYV
Chain of 5-hydroxytryptamine receptor 3A (Homo sapiens) (P46098 whole entry): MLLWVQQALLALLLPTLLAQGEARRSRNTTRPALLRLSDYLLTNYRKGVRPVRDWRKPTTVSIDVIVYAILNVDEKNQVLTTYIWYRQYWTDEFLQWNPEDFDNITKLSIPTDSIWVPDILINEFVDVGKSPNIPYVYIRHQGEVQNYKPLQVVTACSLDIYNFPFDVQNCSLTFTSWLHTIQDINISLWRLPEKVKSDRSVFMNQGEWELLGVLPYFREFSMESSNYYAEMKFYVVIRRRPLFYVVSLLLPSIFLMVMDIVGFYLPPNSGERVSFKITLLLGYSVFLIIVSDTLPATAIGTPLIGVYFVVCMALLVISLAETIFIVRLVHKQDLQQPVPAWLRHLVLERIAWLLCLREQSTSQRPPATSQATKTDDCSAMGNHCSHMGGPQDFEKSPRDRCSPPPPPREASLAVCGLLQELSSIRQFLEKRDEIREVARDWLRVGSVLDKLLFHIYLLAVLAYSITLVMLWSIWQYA
Chain of 5-hydroxytryptamine receptor 1A (Homo sapiens) (P08908 whole entry): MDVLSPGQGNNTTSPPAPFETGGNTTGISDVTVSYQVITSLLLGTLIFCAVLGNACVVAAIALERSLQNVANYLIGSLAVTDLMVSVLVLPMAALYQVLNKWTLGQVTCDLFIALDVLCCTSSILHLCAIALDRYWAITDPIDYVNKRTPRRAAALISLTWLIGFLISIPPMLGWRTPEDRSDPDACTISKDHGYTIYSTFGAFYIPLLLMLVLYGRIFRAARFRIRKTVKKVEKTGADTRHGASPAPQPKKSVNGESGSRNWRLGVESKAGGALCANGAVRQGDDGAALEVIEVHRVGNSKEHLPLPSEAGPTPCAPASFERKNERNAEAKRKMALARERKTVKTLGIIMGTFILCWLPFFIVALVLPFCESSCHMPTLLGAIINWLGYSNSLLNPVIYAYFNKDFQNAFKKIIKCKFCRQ
Chain of D(4) dopamine receptor (Homo sapiens) (P21917 whole entry): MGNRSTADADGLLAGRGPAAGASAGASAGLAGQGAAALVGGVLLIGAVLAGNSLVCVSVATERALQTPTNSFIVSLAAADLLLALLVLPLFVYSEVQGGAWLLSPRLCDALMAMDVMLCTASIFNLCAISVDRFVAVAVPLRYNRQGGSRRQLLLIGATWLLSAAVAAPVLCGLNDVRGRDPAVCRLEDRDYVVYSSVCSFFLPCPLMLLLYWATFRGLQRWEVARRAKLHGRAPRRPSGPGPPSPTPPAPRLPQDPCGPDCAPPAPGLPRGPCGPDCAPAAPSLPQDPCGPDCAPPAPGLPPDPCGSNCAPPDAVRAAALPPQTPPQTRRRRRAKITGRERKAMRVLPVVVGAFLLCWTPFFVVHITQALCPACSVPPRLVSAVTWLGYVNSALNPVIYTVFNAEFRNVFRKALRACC
Chain of 5-hydroxytryptamine receptor 1E (Homo sapiens) (P28566 whole entry): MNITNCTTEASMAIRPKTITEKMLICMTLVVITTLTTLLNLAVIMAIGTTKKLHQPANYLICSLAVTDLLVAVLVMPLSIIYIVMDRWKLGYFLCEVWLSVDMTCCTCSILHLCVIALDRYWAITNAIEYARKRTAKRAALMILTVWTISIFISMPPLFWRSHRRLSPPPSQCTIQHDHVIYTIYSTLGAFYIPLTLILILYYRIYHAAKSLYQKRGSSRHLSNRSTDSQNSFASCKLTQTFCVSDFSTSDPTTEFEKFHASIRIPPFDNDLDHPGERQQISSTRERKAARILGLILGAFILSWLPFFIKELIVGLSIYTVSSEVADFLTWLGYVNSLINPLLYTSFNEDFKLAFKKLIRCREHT

SMILES: Cc1cc2cc(CCC(=O)O)c(O)c(O)c2c(=O)o1
- Activity [1]: Active

SMILES: COC(=O)CCc1cc2cc(C)oc(=O)c2c(O)c1O
- Activity [1]: Active
- Activity [2]: inactive
- Activity [3]: inactive
- Activity [4]: inactive
- Activity [5]: inactive
- Activity [6]: inactive
- Activity [7]: inactive
- Activity [8]: inactive
- Activity [9]: inactive
- Activity [10]: inactive
- Activity [11]: inactive
- Activity [12]: inactive
- Activity [13]: inactive
- Activity [14]: inactive
- Activity [15]: inactive
- Activity [16]: inactive
- Activity [17]: inactive
- Activity [18]: inactive
- Activity [19]: inactive
- Activity [20]: inactive
- Activity [21]: inactive
- Activity [22]: inactive
- Activity [23]: inactive
- Activity [24]: inactive
- Activity [25]: inactive
- Activity [26]: inactive
- Activity [27]: inactive
- Activity [28]: inactive
- Activity [29]: inactive
- Activity [30]: inactive
- Activity [31]: inactive
- Activity [32]: inactive
- Activity [33]: inactive
- Activity [34]: inactive
- Activity [35]: inactive
- Activity [36]: inactive
- Activity [37]: inactive
- Activity [38]: inactive
- Activity [39]: inactive
- Activity [40]: inactive
- Activity [41]: inactive
- Activity [42]: inactive
- Activity [43]: inactive
- Activity [44]: inactive
- Activity [45]: inactive
- Activity [46]: inactive
- Activity [47]: Not Active
